Screening results as filed in PubChem.
Wee1 stabilizer = blocks degradation of human Wee1 kinase; AID 1321; reporter increase, % at 5 µM; HeLa Luc-Wee1K328M stability, luciferase luminescence; 100% = proteasome inhibitor MG132 effect; P30291; 220,000 compounds, 1.2% hits;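 active = activation above the mean of all tested compounds plus 3 SD, set per screening run, cut at about 8.8% in these data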;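 also: cells exposed to compound for 20 h before luminescence read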
Target sequence (P30291 whole entry K328M): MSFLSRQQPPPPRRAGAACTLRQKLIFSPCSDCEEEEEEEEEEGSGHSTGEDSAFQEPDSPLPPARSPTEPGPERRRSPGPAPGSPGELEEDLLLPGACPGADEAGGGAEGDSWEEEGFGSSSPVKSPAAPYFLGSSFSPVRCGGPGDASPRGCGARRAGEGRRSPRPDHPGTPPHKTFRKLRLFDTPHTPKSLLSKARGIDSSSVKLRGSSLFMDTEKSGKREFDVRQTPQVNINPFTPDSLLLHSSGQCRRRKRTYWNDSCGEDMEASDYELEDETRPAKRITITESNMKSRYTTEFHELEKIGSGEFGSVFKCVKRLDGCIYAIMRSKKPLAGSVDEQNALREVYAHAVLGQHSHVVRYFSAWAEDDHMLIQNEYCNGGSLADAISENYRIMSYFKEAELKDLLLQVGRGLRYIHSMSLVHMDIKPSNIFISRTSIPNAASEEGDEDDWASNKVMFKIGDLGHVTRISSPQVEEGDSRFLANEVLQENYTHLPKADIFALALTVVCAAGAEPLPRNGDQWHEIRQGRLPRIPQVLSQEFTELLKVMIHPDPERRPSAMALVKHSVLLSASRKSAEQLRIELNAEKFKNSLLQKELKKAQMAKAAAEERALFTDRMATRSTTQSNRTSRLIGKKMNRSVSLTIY
PKD1 kinase inh = inhibitors of human PKD1 kinase | AID 797 | 200,000 compounds, 0.056% hits | inhibition, % (no concentration beside the values) | Q15139 | PKD1 kinase fluorescence polarization assay
Rad51 HR inh = blocks human Rad51 in homologous recombination. Q06609. hRad51 DNA strand exchange, fluorescence dequenching. inhibition, % at 10 µM. 200,000 compounds, 0.085% hits. AID 1385;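 active = inhibition above 40% at the single screening dose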
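System: hRad51 filaments on single-stranded DNA; reagent: Fluorescein- and BHQ1-tagged 47-mer duplex; compound dosing: one concentration, 10 µM final; timing: filaments 15 min 37 °C, then compound 30 min; measured by: fluorescein emission 520 nm, excitation 485 nm; benchmarks: per-plate controls and blanks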
Lmaj promast = reduces viability of Leishmania major promastigotes; resazurin fluorescence viability; inhibition, % at 10 µM; 200,000 compounds, 9% hits;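 also: promastigotes grown with compound for 44 hours at 28 °C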
Arbovirus anti = antivirals against arbovirus infection | arbovirus infection cell-based antiviral screen | 200,000 compounds, 0.37% hits | inhibition, % at 10 µM; in the data active = inhibition above about 30%
CHOP inh = blocks CHOP induction under ER stress | inhibition, % at 10 µM | 220,000 compounds, 3.8% hits | CHO-K1 CHOP-promoter luciferase, tunicamycin-induced, 15-18 h;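 active = compounds that reduced the stress-induced luciferase reporter signal by more than about 70% of percent inhibition, limit read from the data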
Numbers stand for hits. Most compounds without a hit are left out; they make up all but 12% or so of the library. Rule as the data show it, unless noted: active = inhibition above about 50%; inactive = the rest.

C=C1C(C(=O)Nc2ccccc2)C1C(=O)Nc1ccccc1 (stereo unspecified) was read as Wee1 stabilizer inactive, Rad51 HR inh inactive and CHOP inh inactive.
O=C(Nc1sc2c(c1C(=O)NC1CC1)CCCCCC2)c1ccco1 was read as Wee1 stabilizer inactive, PKD1 kinase inh inactive, Rad51 HR inh inactive, Lmaj promast inactive, Arbovirus anti inactive and CHOP inh 96.
Screening Cc1cccc(C(=O)NC(=S)N2CCN(C(=S)NC(=O)c3cccc(C)c3)CC2)c1 returned Wee1 stabilizer inactive, PKD1 kinase inh inactive, Rad51 HR inh inactive, Lmaj promast 73, Arbovirus anti inactive and CHOP inh inactive.
For CCS(=O)(=O)N1CCN(S(=O)(=O)c2ccc(F)cc2)CC1 the results were Wee1 stabilizer inactive, PKD1 kinase inh inactive, Rad51 HR inh inactive, Lmaj promast inactive, Arbovirus anti inactive and CHOP inh inactive.
`Cc1ccnc(NC(=O)c2ccc([N+](=O)[O-])o2)c1` gave Wee1 stabilizer inactive, PKD1 kinase inh inactive, Rad51 HR inh inactive, Lmaj promast 99.0, Arbovirus anti inactive and CHOP inh inactive.
`CCOC(=O)N1CCC(N(CCN(C)C)C(=S)Nc2cccc(SC)c2)CC1` gave Wee1 stabilizer inactive, PKD1 kinase inh inactive, Rad51 HR inh inactive, Lmaj promast inactive, Arbovirus anti inactive and CHOP inh inactive.
Screening Cc1ccccc1NC(=S)NC1CCN(Cc2ccccc2)CC1 returned Wee1 stabilizer inactive, PKD1 kinase inh inactive, Lmaj promast 93.6, Arbovirus anti inactive and CHOP inh inactive.
For N#CCCCCN1CCCC1 the results were Wee1 stabilizer inactive, Rad51 HR inh inactive and CHOP inh inactive.
`O=c1[nH]c(NCCO)nc2c1C1(CCCC1)Cc1ccccc1-2` gave Wee1 stabilizer inactive, PKD1 kinase inh inactive, Rad51 HR inh inactive, Lmaj promast inactive, Arbovirus anti inactive and CHOP inh inactive.
Screening COc1ccc(S(=O)(=O)Nc2cc(C(=O)NC(C)C)ccc2N2CCOCC2)cc1 returned Wee1 stabilizer inactive, PKD1 kinase inh inactive, Rad51 HR inh inactive, Lmaj promast inactive, Arbovirus anti inactive and CHOP inh inactive.
Screening Cn1c(N)c(N2CCCCC2)c(=O)n(CC(=O)Nc2ccc(Cl)c(Cl)c2)c1=O returned Wee1 stabilizer inactive, PKD1 kinase inh inactive, Rad51 HR inh inactive, Lmaj promast inactive, Arbovirus anti inactive and CHOP inh inactive.
`CCCCCCCCNC(=S)NCCN1CCCCC1` gave Wee1 stabilizer inactive, PKD1 kinase inh inactive, Rad51 HR inh inactive, Lmaj promast 97, Arbovirus anti inactive and CHOP inh inactive.
COc1ccc(C(=O)/C=C2\Sc3ccccc3N2C)cc1 was read as Wee1 stabilizer inactive, PKD1 kinase inh inactive, Rad51 HR inh inactive, Lmaj promast inactive, Arbovirus anti inactive and CHOP inh inactive.
Cc1ccn(C(=O)c2ccc(NC(=O)C3CC3)cc2)n1 was read as Wee1 stabilizer inactive, PKD1 kinase inh inactive, Rad51 HR inh inactive, Lmaj promast inactive, Arbovirus anti inactive and CHOP inh inactive.
Screening N#CCc1cc2ccc3cccc4ccc(c1)c2c34 returned Wee1 stabilizer 22 and CHOP inh inactive.
COc1ccc(CN(C(=O)c2nsc(Cl)c2Cl)C(C(=O)NC2CCCC2)c2ccc(C)cc2)cc1 (stereo unspecified) was read as Wee1 stabilizer inactive, PKD1 kinase inh inactive, Rad51 HR inh inactive, Lmaj promast 71, Arbovirus anti inactive and CHOP inh inactive.
Screening O=C(CCCSc1ccccc1)Nc1nc(-c2ccco2)c(-c2ccco2)s1 returned Wee1 stabilizer inactive, PKD1 kinase inh inactive, Rad51 HR inh inactive, Lmaj promast 75, Arbovirus anti inactive and CHOP inh inactive.
`O=C(c1ccc(C(F)(F)F)cc1)n1ccc(-c2cccs2)n1` gave Wee1 stabilizer inactive, Rad51 HR inh inactive and CHOP inh inactive.
`COc1ccc(NS(=O)(=O)c2ccc(N3CCOCC3)c(NC(=O)c3ccccc3Cl)c2)cc1` gave Wee1 stabilizer inactive, PKD1 kinase inh inactive, Rad51 HR inh inactive, Lmaj promast 97.5, Arbovirus anti inactive and CHOP inh inactive.
